From the RNAGym collection of RNA variant scans (doi:10.1101/gad.245936.114) come the findings set out here.

Fewer inactive variants are shown than the library holds.

B1: tRNA (parent)
chain: CUCUCGGUAGCCAAGUUGGUUUAAGGCGCAAGACUUUAAUUUAUCACUACGAAAUCUUGAGAUCGGGCGUUCGACUCGCCCCCGGGAGAUUUUUUCCUCGAGCAA

This data set covers variants of B1. Nature of the data set: nonsense suppression (GFP-seq) (ratio to wild type); higher = more function; SUP4oc tRNA, yeast GFP reporter sort-seq. The gist of the method:
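Sorted GFP/RFP bins of yeast were each Illumina-sequenced with a phred ≥30 cutoff; the cells held a genome-integrated ochre-suppressor tRNA variant from a library with ~3% random mutations, a galactose-driven GFP ochre reporter, and RFP. Culture was in raffinose/galactose medium containing 80 mg/L adenine. Nonsense suppression, termed GFPSEQ, is the median GFP/RFP of the bins weighted by each variant's estimated cell share per bin, relative to the unmutated parent tRNA, for variants reaching ≥100 reads and ≥30 cells.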
Take CUCUCGGUAGCCAAGUUGGUUUAAGGCGCAAGACUUUAAUUUAUCACUACGAAAUCUUGAGAUCGGGCGAUCGACUCGCCCCUGGGAGAUUUUUUCCUCGAGCAA [U70A C83U]: the nonsense suppression worked out at 0.0439. With CUCUCGGUAGCCAAGUUGGUUUAAGGCGCAAGACUUUAAUUUAUCACUACGAAAUCUUGAGAUCGGGCGUGCGACUAGUCCCCGGGUGAUUUUUUCCUCGAGCAA [U71G C77A C79U A87U], the nonsense suppression was no more than 0.026. The figure for CUCUCGGUAGCCAAGUUGGUUUAAGGCGCAAGACUUUAAUUUAUCACUACGAAAUCUUGAGAUCGGGCGUUUGACUCGCACCCGGGCGAUUUUUUCCUCGAGCAA [C72U C80A A87C] is 0.714.

On to CUCUCGGUAGCCAAGUUGGUUUAAGGCGCAAGACUUUAAUUUAUCACUACGAAAUCUUGAGAUCGGGCCUUCGACUCGCCCCCGGGAUAUUUUUUCCUCGAGCAA [G69C G88U], for which the nonsense suppression is no more than 0.026. The figure for CUCUCGGUAGCCAAGUUGGUUUAAGGCGCAAGACUUUAAUUUAUCACUACGAAAUCUUGAGAUCGGGCGUUCAACUCGCCCCCGAGAGAUUUUUUCCUCGAGCAA [G73A G85A] is 1.03; for CUCUCGGUAGCCAAGUUGGUUUAAGGCGCAAGACUUUAAUUUAUCACUACGAAAUCUUGAGAUCGGGCGUUCAACUCGCCCCCGUGAGAUUUUUUCCUCGAGCAA [G73A G85U] it is 0.285. Regarding CUCUCGGUAGCCAAGUUGGUUUAAGGCGCAAGACUUUAAUUUAUCACUACGAAAUCUUGAGAUCGGGCGUUGGACUCGCCCCCGGGAUAUUUUUUCCUCGAGCAA [C72G G88U], the nonsense suppression is no more than 0.026. The figure for CUCUCGGUAGCCAAGUUGGUUUAAGGCGCAAGACUUUAAUUUAUCACUACGAAAUCUUGAGAUCGGGCGUUCAACACGCCCCCGGGAGAUUUUUUCCUCGAGCAA [G73A U76A] is 0.0803; for CUCUCGGUAGCCAAGUUGGUUUAAGGCGCAAGACUUUAAUUUAUCACUACGAAAUCUUGAGAUCGGGCGUUCAACCCGCCCCCGGGAGAUUUUUUCCUCGAGCAA [G73A U76C] it is 0.682; for CUCUCGGUAGCCAAGUUGGUUUAAGGCGCAAGACUUUAAUUUAUCACUACGAAAUCUUGAGAUCGGGCGUUCAACUCGCCCCCGGGAGCUUUUUUCCUCGAGCAA [G73A A89C] it is 0.0768.

On to CUCUCGGUAGCCAAGUUGGUUUAAGGCGCAAGACUUUAAUUUAUCACUACGAAAUCUUGAGAUCGGGCGUUCCACUCGCCCCAGGGAGAUUUUUUCCUCGAGCAA [G73C C83A], for which the nonsense suppression was no more than 0.026. The figure for CUCUCGGUAGCCAAGUUGGUUUAAGGCGCAAGACUUUAAUUUAUCACUACGAAAUCUUGAGAUCGGGCGUUCGGCUCGCCCCGGGGAGAUUUUUUCCUCGAGCAA [A74G C83G] is no more than 0.026; for CUCUCGGUAGCCAAGUUGGUUUAAGGCGCAAGACUUUAAUUUAUCACUACGAAAUCUUGAGAUCGGGCGUUGGACUCACCCCCGGGAGAUUUUUUCCUCGAGCAA [C72G G78A] it is 0.0282. The figure for CUCUCGGUAGCCAAGUUGGUUUAAGGCGCAAGACUUUAAUUUAUCACUACGAAAUCUUGAGAUCGGGCCUUCGACUGGCCCCCGGGAGAUUUUUUCCUCGAGCAA [G69C C77G] is no more than 0.026; for CUCUCGGUAGCCAAGUUGGUUUAAGGCGCAAGACUUUAAUUUAUCACUACGAAAUCUUGAGAUCGGGCUUUGGACUCGCCCCCGGGAGAUUUUUUCCUCGAGCAA [G69U C72G] it is no more than 0.026; for CUCUCGGUAGCCAAGUUGGUUUAAGGCGCAAGACUUUAAUUUAUCACUACGAAAUCUUGAGAUCGGGCGUUUGACUCGCCACCGGGAGAUUUUUUCCUCGAGCAA [C72U C81A] it is no more than 0.026. As for CUCUCGGUAGCCAAGUUGGUUUAAGGCGCAAGACUUUAAUUUAUCACUACGAAAUCUUGAGAUCGGGCGCUCGAUUCGCCCCCGGGAGAUUUUUUCCUCGAGCAA [U70C C75U], the nonsense suppression is no more than 0.026. The figure for CUCUCGGUAGCCAAGUUGGUUUAAGGCGCAAGACUUUAAUUUAUCACUACGAAAUCUUGAGAUCGGGCGUGCGACUCGCCCCCGGGAGUUUUUUUCCUCGAGCAA [U71G A89U] is no more than 0.026; for CUCUCGGUAGCCAAGUUGGUUUAAGGCGCAAGACUUUAAUUUAUCACUACGAAAUCUUGAGAUCGGGCUUGCGACUCGCCCCCGGGAGAUUUUUUCCUCGAGCAA [G69U U71G] it is no more than 0.026; for CUCUCGGUAGCCAAGUUGGUUUAAGGCGCAAGACUUUAAUUUAUCACUACGAAAUCUUGAGAUCGGGCGUUCCACACGCCCCCGGGAGAUUUUUUCCUCGAGCAA [G73C U76A] it is no more than 0.026.

As for CUCUCGGUAGCCAAGUUGGUUUAAGGCGCAAGACUUUAAUUUAUCACUACGAAAUCUUGAGAUCGGGCGUUUGACUCACCCCCGGGAGAUUUUUUCCUCGAGCAA [C72U G78A], the nonsense suppression turned out to be 0.0322. The figure for CUCUCGGUAGCCAAGUUGGUUUAAGGCGCAAGACUUUAAUUUAUCACUACGAAAUCUUGAGAUCGGGCGUUCAACUCGUCCCCGGGAGAUUUUUUCCUCGAGCAA [G73A C79U] is 0.207; for CUCUCGGUAGCCAAGUUGGUUUAAGGCGCAAGACUUUAAUUUAUCACUACGAAAUCUUGAGAUCGGGCGUUCGGCUCGCCGCCGGGAGAUUUUUUCCUCGAGCAA [A74G C81G] it is no more than 0.026; for CUCUCGGUAGCCAAGUUGGUUUAAGGCGCAAGACUUUAAUUUAUCACUACGAAAUCUUGAGAUCGGGCGUGUGACUCGCCCCCGGGAGAUUUUUUCCUCGAGCAA [U71G C72U] it is no more than 0.026.

For CUCUCGGUAGCCAAGUUGGUUUAAGGCGCAAGACUUUAAUUUAUCACUACGAAAUCUUGAGAUCGGGCGUCCGACUGGCCCCCAGGAGAUUUUUUCCUCGAGCAA [U71C C77G G84A], the nonsense suppression is no more than 0.026. The figure for CUCUCGGUAGCCAAGUUGGUUUAAGGCGCAAGACUUUAAUUUAUCACUACGAAAUCUUGAGAUCGGGCGUUCGCCCCGCCCCCGGAAGGUUUUUUCCUCGAGCAA [A74C U76C G86A A89G] is no more than 0.026. Turning to CUCUCGGUAGCCAAGUUGGUUUAAGGCGCAAGACUUUAAUUUAUCACUACGAAAUCUUGAGAUCGGGCGCUCGGCUCGCCCCCGGGCGAUUUUUUCCUCGAGCAA [U70C A74G A87C], the nonsense suppression is no more than 0.026.
